# Source: ChEMBL document CHEMBL1136634, “Synthesis and photoreactivity of caged blockers for glutamate transporters” (Bioorg Med Chem Lett, 2003)
# Assays:
# [1] = Half-life was determined; format: ADME; details: human
# [2] = Glutamate uptake inhibition assay on EAAT2 stably expressed on MDCK cells; format: cell-based, Canis lupus familiaris
# [3] = Glutamate uptake inhibition assay on glutamate transporters (excitatory amino acid transporters EAAT2) stably expressed on MDCK cells before U.V radiation; format: cell-based; details: Canis lupus familiaris
# [4] = Glutamate uptake inhibition assay on glutamate transporters (excitatory amino acid transporters EAAT2) stably expressed on MDCK cells after 10 min U.V irradiation; format: cell-based; details: Canis lupus familiaris, light or radiation study
# Summary of the method: (§1)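 Before assay, caged compound in PBS(+) (1 mM CaCl2, 1 mM MgCl2, pH 7.4) was held in 1 mm quartz cuvettes in a dark box and irradiated with a 365 nm UV hand lamp at room temperature. Relative specific uptake came from three experiments, and IC50 was derived.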
# [5] = Glutamate uptake inhibition assay on glutamate transporters (excitatory amino acid transporters EAAT2) stably expressed on MDCK cells after 1 min U.V irradiation; format: cell-based; details: Canis lupus familiaris, light or radiation study; summary of the method: as §1
# [6] = Glutamate uptake inhibition assay on glutamate transporters (excitatory amino acid transporters EAAT2) stably expressed on MDCK cells after 5 min U.V irradiation; format: cell-based; details: Canis lupus familiaris, light or radiation study; summary of the method: as §1
# [7] = Glutamate uptake inhibition assay on glutamate transporters (excitatory amino acid transporters EAAT2) stably expressed on MDCK cells after 20 min U.V irradiation; format: cell-based; details: Canis lupus familiaris, light or radiation study; summary of the method: as §1
half-life [1] [min],"IC50 ([2]; Canis lupus familiaris, MDCK) [µM]",IC50 [3] [µM],Structure (SMILES),further results
–,–,1.3,N[C@H](C(=O)O)[C@H](OCc1ccccc1)C(=O)O,–
3.7,–,124,N[C@H](C(=O)OCc1cc(=O)oc2cc(OCC(=O)O)ccc12)[C@H](OCc1ccccc1)C(=O)O,IC50 [4]: 7 µM; IC50 [5]: 24 µM; IC50 [6]: 8.6 µM; IC50 [7]: 5.6 µM

# Second part, the compound before the results:
Structure (SMILES),half-life [1] [min],"IC50 ([2]; Canis lupus familiaris, MDCK) [µM]",IC50 [3] [µM],further results
COc1cc(C(C)OC(=O)[C@@H](N)[C@H](OCc2ccccc2)C(=O)O)c([N+](=O)[O-])cc1OC (stereo in doubt; 3b),45.2,111,–,–
COc1ccc2c(COC(=O)[C@@H](N)[C@H](OCc3ccccc3)C(=O)O)cc(=O)oc2c1,3.9,124,–,–
COc1cc(C(C)OC(=O)[C@@H](N)[C@H](OCc2ccccc2)C(=O)O)c([N+](=O)[O-])cc1OC (stereo in doubt; 3a),–,–,–,T1/2 [1]: 57.2 min; IC50 ([2]; mdck): 103 µM
